According to ChEMBL document CHEMBL3286172, “Exploring the role of 2-chloro-6-fluoro substitution in 2-alkylthio-6-benzyl-5-alkylpyrimidin-4(3H)-ones: effects in HIV-1-infected cells and in HIV-1 reverse transcriptase enzymes” (J Med Chem, 2014):
pEC50: −log10 of the molar value.

Assays:
[1] = system: Human immunodeficiency virus 1; test: Antiviral activity against HIV-1 harboring NNTRI-resistant reverse transcriptase Y188L mutant infected in human MT4 cells assessed as inhibition of virus-induced cytopathic effect by MTT method; assay type: functional, organism-based; conditions: Human immunodeficiency virus 1, MT4
Procedure, shortened: (§1)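 MT-4 lymphoid cells infected with HIV-1 carrying RT K103N, Y181C or Y188L, with a range of drug concentrations present. Viable cells counted by MTT colorimetric assay at day 5 post-infection. […] Highest concentration tested was limited by precipitation in culture medium. Means of at least two experiments.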

[2] = system: Human immunodeficiency virus 1; test: Antiviral activity against HIV-1 harboring NNTRI-resistant reverse transcriptase Y181C mutant infected in human MT4 cells assessed as inhibition of virus-induced cytopathic effect by MTT method; assay type: functional, organism-based; conditions: Human immunodeficiency virus 1, MT4; procedure, shortened: as §1
[3] = system: Human immunodeficiency virus 1; test: Antiviral activity against HIV-1 harboring NNTRI-resistant reverse transcriptase K103N mutant infected in human MT4 cells assessed as inhibition of virus-induced cytopathic effect by MTT method; assay type: functional, organism-based; conditions: Human immunodeficiency virus 1, MT4
[4] = system: Human immunodeficiency virus 1; test: Fold resistance, ratio of EC50 for HIV-1 harboring NNTRI-resistant reverse transcriptase K103N mutant infected in human MT4 cells to EC50 for wild type HIV-1 NL4-3 infected in human MT4 cells; assay type: functional
[5] = system: Human immunodeficiency virus 1; test: Fold resistance, ratio of EC50 for HIV-1 harboring NNTRI-resistant reverse transcriptase Y181C mutant infected in human MT4 cells to EC50 for wild type HIV-1 NL4-3 infected in human MT4 cells; assay type: functional
Procedure, shortened: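 MT-4 cells infected with HIV-1 mutant (K103N or Y181C) or wild-type NL4-3, with drug present. […] Fold resistance is the mutant EC50 divided by the wild-type NL4-3 EC50. EC50 values are means of at least two experiments.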

[6] = system: Human immunodeficiency virus 1; test: Antiviral activity against wild type HIV-1 NL4-3 infected in human MT4 cells assessed as inhibition of virus-induced cytopathic effect by MTT method; assay type: functional, organism-based; conditions: Human immunodeficiency virus 1, NL4-3, MT4
Procedure, shortened: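 MT-4 lymphoid cells infected with wild-type HIV-1 NL4-3 while exposed to a range of drug concentrations. Viable cells counted by tetrazolium (MTT) colorimetry at day 5 post-infection. Means of at least two experiments.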

[7] = system: Human immunodeficiency virus 1; test: Fold resistance, ratio of ID50 for HIV-1 recombinant NNTRI-resistant reverse transcriptase Y181I mutant to ID50 for wild type HIV-1 recombinant reverse transcriptase
Procedure, shortened: (§2)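 RNA-dependent DNA polymerase activity with 0.5 µg poly(rA)/oligo(dT)10:1 (0.3 µM 3'-OH ends), 10 µM [3H]-dTTP and 8% final DMSO. Incorporation was sampled at 2-min intervals. ID50 came from fitting to a fully non-competitive model. Means of at least three experiments.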

[8] = Selectivity index, ratio of CC50 for human MT4 cells to EC50 for wild type HIV-1 NL4-3 infected in human MT4 cells; assay type: toxicity, cell-based; conditions: read-out: Ratio CC50/EC50
Procedure, shortened: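 Ratio of CC50 to EC50, both from MTT readings in MT-4 cells at day 5. CC50 was taken in mock-infected cells and EC50 in cells infected with wild-type NL4-3. Values are means of at least two experiments.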

[9] = system: Human immunodeficiency virus 1; test: Fold resistance, ratio of EC50 for HIV-1 harboring NNTRI-resistant reverse transcriptase Y188L mutant infected in human MT4 cells to EC50 for wild type HIV-1 NL4-3 infected in human MT4 cells; assay type: functional
Procedure, shortened: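 HIV-1 NL4-3 (wt) or Y188L mutant infection of MT-4 cells across a range of drug concentrations. Viable cells were counted by MTT at day 5 post-infection. […] Fold resistance is mutant EC50 over wt EC50. Means of at least two experiments.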

[10] = Cytotoxicity against human MT4 cells assessed as induction of cell death by MTT method; assay type: cell-based
Procedure, shortened: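 Mock-infected MT-4 cells exposed to a range of drug concentrations. Viability read by MTT colorimetry at day 5. […] Top concentration was limited where compound precipitated in the culture medium. Means of at least two experiments.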

[11] = system: Human immunodeficiency virus 1; test: Fold resistance, ratio of ID50 for HIV-1 recombinant NNTRI-resistant reverse transcriptase L100I mutant to ID50 for wild type HIV-1 recombinant reverse transcriptase
Procedure, shortened: as §2, with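 “Recombinant wt or mutant HIV-1 RT, purified to >95%, at 2-4 nM. RNA-dependent” for “RNA-dependent”, “model. Ratio is ID50 mutant/ID50 wt.” for “model.”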

[12] = system: Human immunodeficiency virus 1; test: Fold resistance, ratio of ID50 for HIV-1 recombinant NNTRI-resistant reverse transcriptase K103N mutant to ID50 for wild type HIV-1 recombinant reverse transcriptase
Procedure, shortened: as §2, with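 “Recombinant wt or mutant HIV-1 RT, purified to >95%, at 2-4 nM. RNA-dependent” for “RNA-dependent”, “model. Ratio is ID50 mutant/ID50 wt.” for “model.”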

[13] = system: Human immunodeficiency virus 1; test: Ratio of efavirenz EC50 to compound EC50 for wild type HIV-1 NL4-3 infected in human MT4 cells; assay type: functional
[14] = system: Human immunodeficiency virus type 1 reverse transcriptase (Human immunodeficiency virus 1), Q72547 [K103N]
[15] = system: Human immunodeficiency virus type 1 reverse transcriptase (Human immunodeficiency virus 1), Q72547 [L100I]
[16] = molecular target: Human immunodeficiency virus type 1 reverse transcriptase (Human immunodeficiency virus 1) (UniProt Q72547)
[17] = system: Human immunodeficiency virus type 1 reverse transcriptase (Human immunodeficiency virus 1), Q72547 [Y181I]

With `CCC(C)Sc1nc(C(C)c2c(F)cccc2Cl)cc(=O)[nH]1` (racemic) the pEC50 [1] was 5.12, the pEC50 [2] was 5.44 and the pEC50 [3] was 6.00. For the same compound, the “Ratio EC50” value [4] was 1000, the “Ratio EC50” value [5] was 3600 and the pEC50 [6] was 9.00. The Ratio [7] was 2640, the selectivity ratio [8] was greater than 73000 and the “Ratio EC50” value [9] was 7500. It also gave a CC50 [10] greater than 73000 nM, a Ratio [11] of 25 and a Ratio [12] of 375.
In the case of `CCCCSc1nc(C(C)c2c(F)cccc2Cl)c(C)c(=O)[nH]1` (racemic), the pEC50 [1] was less than 5.82, the “Ratio EC50” value [13] was 23 and the pEC50 [2] was 6.21. The ID50 [14] was 930 nM, the pEC50 [3] was 6.18 and the “Ratio EC50” value [4] was 2200. For the same compound, the “Ratio EC50” value [5] was 2067, the pEC50 [6] was 9.52 and the Ratio [7] was 20000. For the same compound, the ID50 [15] was 156 nM, the selectivity ratio [8] was greater than 5000 and the CC50 [10] was greater than 1500 nM. For the same compound, the Ratio [11] was 52, the ID50 [16] was 3 nM and the Ratio [12] was 310.
For `CC[C@@H](C)Sc1nc([C@H](C)c2c(F)cccc2Cl)cc(=O)[nH]1`, the pEC50 [1] was 6.07, the pEC50 [2] was 6.24 and the pEC50 [3] was 6.70. For the same compound, the “Ratio EC50” value [4] was 610, the “Ratio EC50” value [5] was 1924 and the pEC50 [6] was 9.52. For the same compound, the Ratio [7] was 3750, the selectivity ratio [8] was greater than 103000 and the “Ratio EC50” value [9] was 2859. The CC50 [10] was greater than 31000 nM, the Ratio [11] was 18 and the Ratio [12] was 488.
Compound `CCCSc1nc(C(C)c2c(F)cccc2Cl)c(C)c(=O)[nH]1` (racemic) has a pEC50 [1] of less than 5.82, a Ratio EC50 [13] of 140 and a pEC50 [2] of 6.59. The ID50 [14] was 1500 nM, the pEC50 [3] was 6.46 and the “Ratio EC50” value [4] was 7000. The “Ratio EC50” value [5] was 5200, the pEC50 [6] was 10.30 and the ID50 [15] was 90 nM. The selectivity ratio [8] was greater than 30000, the CC50 [10] was greater than 1500 nM and the ID50 [16] was 0.9 nM.
`Cc1c(C(C)c2c(F)cccc2Cl)nc(SC2CCCC2)[nH]c1=O` (racemic) gave a pEC50 [1] of 5.54, a Ratio EC50 [13] of 230 and a pEC50 [2] of 6.64. For the same compound, the ID50 [14] was 1300 nM, the pEC50 [3] was 7.03 and the “Ratio EC50” value [4] was 3100. The “Ratio EC50” value [5] was 7667, the pEC50 [6] was 10.52 and the ID50 [15] was 120 nM. For the same compound, the selectivity ratio [8] was greater than 500000, the “Ratio EC50” value [9] was 96667 and the CC50 [10] was greater than 15000 nM. It also gave an ID50 [16] of 11 nM.
With `Cc1c(C(C)c2c(F)cccc2F)nc(SC2CCCC2)[nH]c1=O` (racemic) the pEC50 [1] was less than 5.52, the pEC50 [2] was 7.00 and the ID50 [14] was 30 nM. The “Ratio EC50” value [4] was 230, the “Ratio EC50” value [5] was 100 and the Ratio [7] was 180. It also gave an ID50 [15] of 300 nM, an ID50 [17] of 900 nM and a selectivity ratio [8] greater than 3000. The CC50 [10] was greater than 3000 nM, the Ratio [11] was 60 and the ID50 [16] was 5 nM. It also gave a Ratio [12] of 6.
